Assay results taken from ChEMBL document CHEMBL2062484, “Design of barbiturate-nitrate hybrids that inhibit MMP-9 activity and secretion” (J Med Chem, 2012).
Activity calls are given as the source filed them. No cut-off for these calls is given here.

Key:
Caco-2 [1] = test: Inhibition of HGF stimulated human Caco2 cells migration through matrigel membrane at 100 nM by staining based light microscopic analysis; type: functional
Summary of the method: (§1)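 Matrigel-coated invasion chamber inserts, 8 μm pore membrane, 0.5 mL of 2 × 10⁵ Caco-2 cells/mL; stimulated with HGF (100 or 500 ng/mL) or PMA (10 μM) with compound (100 nM or 10 μM); 48 h invasion at 37 °C, 5% CO2. Non-invading cells swabbed off, lower-surface cells Diff-Quik stained and counted by light microscopy; normalized to stimulated control; duplicates.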

Caco-2 [2] = test: Inhibition of IL1beta/TNFalpha-stimulated MMP-9 secretion in human Caco2 cells at 10 uM after 24 hrs by densitometric analysis; type: functional, cell-based
Summary of the method: (§2)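 Near-confluent (~75%) Caco-2 switched to serum-free medium, pretreated 30 min with compound (10 μM, DMSO <1%), then TNF-α and IL-1β 10 ng/mL for 24 h at 37 °C. Cleared supernatants normalized by Bradford protein, run on 2% gelatin SDS-PAGE, Triton washed, developed 48 h at 37 °C in Tris pH 7.5/CaCl2 buffer, Coomassie stained; lysis bands quantified by densitometry as % of cytokine-only control.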

[3] = Cytotoxicity against human HT1080 cells assessed as cell viability after 24 hrs by MTT assay; type: cell-based; details: HT-1080 cells
Summary of the method: (§3)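 Cells seeded (Caco-2 8 × 10³/well, HT1080 12 × 10⁴/well), grown to 70% confluence, serum-starved 1 h, then exposed to compound at 0.1−200 μM (eight levels) serum-free for 24 h. MTT 0.5 mg/mL for 3 h at 37 °C, formazan dissolved in DMSO, OD 540 nm; viability as % of untreated. CC50 from sigmoidal fits; three experiments, triplicate wells.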

Caco-2 [4] = test: Induction of nitrate release in human Caco2 cells at 200 uM after 24 hrs by Griess assay; type: functional, cell-based
Summary of the method: (§4)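 Compounds incubated 24 h with Caco-2 monolayers at 200 or 10 μM (n = 3). Supernatant nitrite read by Griess reaction (sulfanilamide 2% plus N-1-naphthylethylenediamine) at 4 °C, 45 min shaking, A540; nitrate measured after VCl3 reduction. Quantified against sodium nitrite/nitrate standards 3−200 μM; NOx = nitrite + nitrate.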

Caco-2 [5] = test: Induction of apoptosis in human Caco2 cells assessed as increase in necrotic cell population at 10 uM after 24 hrs by Annexin V FITC staining based flow cytometry; details: caco-2, 24 h
Summary of the method: (§5)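 Cells at 80% confluence in T25 flasks treated 24 h serum-free with compound (10 μM); vehicle-only controls. Cells washed in Hepes pH 7.4/NaCl/CaCl2 binding buffer, double-stained with Annexin V-FITC and propidium iodide 15 min at room temperature in dark, read by flow cytometry within 5 min; expressed as % of control fluorescence.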

HT-1080 [6] = test: Inhibition of PMA-stimulated MMP-9 secretion in human HT1080 cells at 100 uM after 24 hrs by gelatin zymography; type: functional; details: for inhibition at 100 µM: HT-1080, 24 h
Summary of the method: (§6)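 HT1080 at ~75% confluence switched to serum-free medium, pretreated 3 h with compound (100 μM; DMSO ≤0.1%), then PMA 10 μM for 24 h at 37 °C. Cleared supernatants loaded at equal protein on 2% gelatin SDS-PAGE, Triton washed, developed 48 h at 37 °C in Tris pH 7.5/CaCl2 buffer, Coomassie stained; gelatinolytic bands quantified by densitometry relative to stimulated control.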

Caco-2 [7] = test: Induction of apoptosis in human Caco2 cells assessed as increase in apoptotic cell population at 10 uM after 24 hrs by Annexin V FITC staining based flow cytometry; details: caco-2, 24 h; summary of the method: as §5
HT-1080 [8] = test: Inhibition of PMA-stimulated MMP-2 secretion in human HT1080 cells at 100 uM after 24 hrs by gelatin zymography; type: functional, cell-based; summary of the method: as §6
Caco-2 [9] = test: Induction of nitrate release in human Caco2 cells at 10 uM after 24 hrs by Griess assay; type: functional, cell-based; summary of the method: as §4
Caco-2 [10] = test: Induction of nitrite release in human Caco2 cells at 200 uM after 24 hrs by Griess assay; type: functional, cell-based; summary of the method: as §4
Caco-2 [11] = test: Inhibition of IL1beta/TNFalpha-stimulated MMP-2 secretion in human Caco2 cells at 10 uM after 24 hrs by densitometric analysis; type: functional, cell-based; summary of the method: as §2
HT-1080 [12] = test: Induction of apoptosis in human HT1080 cells assessed as increase in apoptotic cell population at 10 uM after 24 hrs by Annexin V FITC staining based flow cytometry; details: ht-1080, 24 h; summary of the method: as §5
[13] = target: 72 kDa type IV collagenase (Homo sapiens, UniProt P08253); test: Inhibition of p-aminophenylmercuric acetate stimulated human recombinant MMP-2 using (7-methoxycoumarin-4-yl)-acetyl-pro-Leu-Gly-Leu-(3-(2,4-dinitrophenyl)-L-2,3-diaminopropionyl)-Ala-Arg-NH2 as substrate after 45 mins by fluorogenic assay
72 kDa type IV collagenase, sequence (P08253 whole entry): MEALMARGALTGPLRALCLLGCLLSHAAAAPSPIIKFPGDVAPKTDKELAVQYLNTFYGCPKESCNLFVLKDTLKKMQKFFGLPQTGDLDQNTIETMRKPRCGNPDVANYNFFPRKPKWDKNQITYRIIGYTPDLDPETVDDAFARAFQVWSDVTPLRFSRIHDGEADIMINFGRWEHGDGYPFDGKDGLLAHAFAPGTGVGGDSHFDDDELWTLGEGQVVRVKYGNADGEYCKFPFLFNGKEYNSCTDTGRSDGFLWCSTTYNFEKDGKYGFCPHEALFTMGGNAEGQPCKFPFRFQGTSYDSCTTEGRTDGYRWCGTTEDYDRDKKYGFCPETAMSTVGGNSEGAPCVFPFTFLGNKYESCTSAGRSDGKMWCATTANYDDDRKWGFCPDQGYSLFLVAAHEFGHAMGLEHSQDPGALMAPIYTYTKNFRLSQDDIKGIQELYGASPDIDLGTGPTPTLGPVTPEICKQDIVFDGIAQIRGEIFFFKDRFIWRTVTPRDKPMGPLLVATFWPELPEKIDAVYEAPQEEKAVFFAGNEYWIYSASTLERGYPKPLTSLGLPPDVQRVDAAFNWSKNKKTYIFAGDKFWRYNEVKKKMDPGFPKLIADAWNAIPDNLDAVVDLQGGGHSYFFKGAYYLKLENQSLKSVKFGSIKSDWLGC

Caco-2 [14] = test: Induction of nitrite release in human Caco2 cells at 10 uM after 24 hrs by Griess assay; type: functional, cell-based; summary of the method: as §4
HT-1080 [15] = test: Induction of apoptosis in human HT1080 cells assessed as increase in necrotic cell population at 10 uM after 24 hrs by Annexin V FITC staining based flow cytometry; details: ht-1080, 24 h; summary of the method: as §5
[16] = Cytotoxicity against human Caco2 cells assessed as inhibition of cell viability at 12.5 uM after 24 hrs by MTT assay; type: cell-based; details: Caco-2 cells, read-out: INH; summary of the method: as §3
[17] = Cytotoxicity against human Caco2 cells assessed as cell viability after 24 hrs by MTT assay; type: cell-based; details: Caco-2 cells; summary of the method: as §3
[18] = target: Matrix metalloproteinase-9 (Homo sapiens, UniProt P14780); test: Inhibition of p-aminophenylmercuric acetate stimulated human recombinant MMP-9 using (7-methoxycoumarin-4-yl)-acetyl-pro-Leu-Gly-Leu-(3-(2,4-dinitrophenyl)-L-2,3-diaminopropionyl)-Ala-Arg-NH2 as substrate after 45 mins by fluorogenic assay
Matrix metalloproteinase-9, sequence (P14780 whole entry): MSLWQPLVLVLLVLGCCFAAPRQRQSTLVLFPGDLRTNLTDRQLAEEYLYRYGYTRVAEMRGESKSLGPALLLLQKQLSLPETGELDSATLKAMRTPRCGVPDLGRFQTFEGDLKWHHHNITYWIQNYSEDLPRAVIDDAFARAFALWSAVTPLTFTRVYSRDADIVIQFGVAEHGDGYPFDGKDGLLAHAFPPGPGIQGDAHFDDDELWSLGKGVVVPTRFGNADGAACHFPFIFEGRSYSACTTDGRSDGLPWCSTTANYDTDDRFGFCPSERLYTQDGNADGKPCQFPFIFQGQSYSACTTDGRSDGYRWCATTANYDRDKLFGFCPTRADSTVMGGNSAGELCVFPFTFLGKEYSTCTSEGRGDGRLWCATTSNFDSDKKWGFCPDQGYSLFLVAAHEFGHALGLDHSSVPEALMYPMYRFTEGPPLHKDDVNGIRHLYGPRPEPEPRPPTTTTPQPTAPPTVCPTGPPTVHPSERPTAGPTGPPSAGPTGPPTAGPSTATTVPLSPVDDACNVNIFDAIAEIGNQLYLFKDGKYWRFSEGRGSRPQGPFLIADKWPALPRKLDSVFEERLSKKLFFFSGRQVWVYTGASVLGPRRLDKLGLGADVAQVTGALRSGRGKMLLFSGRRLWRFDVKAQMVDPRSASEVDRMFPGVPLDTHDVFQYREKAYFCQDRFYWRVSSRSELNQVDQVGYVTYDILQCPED

[19] = Cytotoxicity against human Caco2 cells assessed as inhibition of cell viability at 100 uM after 24 hrs by MTT assay; type: cell-based; details: Caco-2 cells, read-out: INH; summary of the method: as §3
Caco-2 [20] = test: Inhibition of PMA-stimulated human Caco2 cells migration through matrigel membrane at 10 uM after 48 hrs by light microscopic analysis; type: functional; details: Caco-2, 48 h; summary of the method: as §1
Caco-2 [21] = test: Inhibition of HGF-stimulated human Caco2 cells invasion at 10 uM by light microscopic analysis; type: functional; summary of the method: as §1
[22] = Cytotoxicity against human Caco2 cells assessed as inhibition of cell viability at 200 uM after 24 hrs by MTT assay; type: cell-based; details: Caco-2 cells, read-out: INH; summary of the method: as §3

Compound	inhibition at 0.1 µM (Caco-2 [1]) [%]	inhibition (Caco-2 [2])	CC50 at 24 h [3] [µM]	Activity (Caco-2 [4])	Activity (Caco-2 [5])	inhibition at 100 µM (HT-1080 [6]) [%]	Activity (Caco-2 [7])	inhibition (HT-1080 [8])	Activity (Caco-2 [10])	inhibition (Caco-2 [11])	Activity (HT-1080 [12])	IC50 [13] [nM]	Activity (HT-1080 [15])	CC50 at 24 h [17] [µM]	IC50 [18] [nM]	inhibition at 10 µM (Caco-2 [20]) [%]	further results
O=C1NC(=O)C(c2ccc(Oc3ccccc3)cc2)(N2CCCC(CO[N+](=O)[O-])C2)C(=O)N1 (configuration not stated)	40.7	Active	8.1	Active	Non-toxic	> 80	Non-toxic	Active	Active	inactive	Non-toxic	179	Non-toxic	> 12.5	104	–	Activity (Caco-2 [9]): inactive; Activity (Caco-2 [14]): inactive; cytotoxicity at 24 h, 12.5 µM [16]: 37%
O=C1NC(=O)C(c2ccc(Oc3ccccc3)cc2)(N(CCO)CCO)C(=O)N1	51.2	–	6.8	–	–	–	–	–	–	–	–	3.8	–	8.2	26	–	–
O=C1NC(=O)C(c2ccc(Oc3ccccc3)cc2)(N2CCC(CO)CC2)C(=O)N1	39	–	66.6	–	–	–	–	–	–	–	–	66	–	47.8	97	–	–
O=C1NC(=O)C(c2ccc(Oc3ccccc3)cc2)(N(CCO[N+](=O)[O-])CCO[N+](=O)[O-])C(=O)N1	51.4	Active	72	Active	Non-toxic	> 80	Non-toxic	Active	Active	inactive	Non-toxic	328	Non-toxic	> 100	91	43.3	cytotoxicity at 24 h, 100 µM [19]: 6%; inhibition at 10 µM (Caco-2 [21]): 51%
O=C1NC(=O)C(c2ccc(Oc3ccccc3)cc2)(N2CCN(CCO[N+](=O)[O-])CC2)C(=O)N1	34.8	Active	12.8	Active	Non-toxic	> 80	Non-toxic	Active	Active	inactive	Non-toxic	149	Non-toxic	26	92	–	–
O=C1NC(=O)C(c2ccc(Oc3ccccc3)cc2)(N2CCC(CCO[N+](=O)[O-])CC2)C(=O)N1	–	Active	78.7	Active	Non-toxic	–	Non-toxic	Active	Active	inactive	Non-toxic	158	Non-toxic	> 200	152	44.5	inhibition (HT-1080 [6]): Active; cytotoxicity at 24 h, 200 µM [22]: 100%
